Assay results from ChEMBL document CHEMBL1123840, “Synthesis and evaluation of melphalan-containing N,N-dialkylenkephalin analogues as irreversible antagonists of the delta opioid receptor” (J Med Chem, 1987).
Where “and” joins values, the source holds several entries; their conditions need not be identical. Equal entries are not always repeated. Square brackets hold non-standard residues; d marks the D form. Peptide text beside a SMILES is read from it. * marks the point of attachment. Tyr(Nα,Nα-Bn2) = O=C([C@H](Cc1ccc(O)cc1)N(Cc1ccccc1)Cc1ccccc1)*; Phe(4-N(CH2CH2Cl)2) = N[C@@H](Cc1ccc(N(CCCl)CCCl)cc1)C(=O)O; Tyr(Nα,Nα-allyl2) = C=CCN(CC=C)[C@@H](Cc1ccc(O)cc1)C(=O)*; Aib = CC(C)(N)C(=O)O

Assays:
[1] = species on record: Mus musculus; experiment: (§1) Reversible opioid agonist activity in the electrically stimulated mouse vas deferens(MVD) at 1 uM concentration; type: functional
[2] = target: Delta-type opioid receptor (Mus musculus) (UniProt P32300); experiment: Ratio of IC50 of DADLE (agonist) after 10 min of incubation along with compound (antagonist) and IC50 of agonist in the absence of compound for delta opioid receptor at 1 uM in MVD assay; type: functional
Sequence of Delta-type opioid receptor (Mus musculus) (P32300 whole entry): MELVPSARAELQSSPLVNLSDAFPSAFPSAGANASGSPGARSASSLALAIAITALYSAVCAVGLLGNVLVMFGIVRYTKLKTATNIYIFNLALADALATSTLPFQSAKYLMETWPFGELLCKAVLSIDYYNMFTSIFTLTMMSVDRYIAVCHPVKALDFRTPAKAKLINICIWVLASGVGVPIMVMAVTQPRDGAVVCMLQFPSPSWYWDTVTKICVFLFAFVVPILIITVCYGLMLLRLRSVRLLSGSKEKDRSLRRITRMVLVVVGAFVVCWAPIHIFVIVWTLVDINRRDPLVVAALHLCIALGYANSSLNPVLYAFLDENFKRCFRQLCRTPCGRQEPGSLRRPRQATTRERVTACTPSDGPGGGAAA
Method in brief: (§2)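 Reversible antagonism was measured in electrically stimulated isolated tissue (MVD or GPI) with the antagonist present. Agonists were morphine (μ), ethylketazocine (κ) and DADLE (δ). The value is the agonist IC50 with antagonist divided by the IC50 without it, i.e. the fold rightward shift of the agonist dose-response curve. Mean ± SEM, n = 3 unless otherwise noted.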

[3] = target: Mu-type opioid receptor (Homo sapiens) (UniProt P35372); experiment: Ratio of IC50 of […] (agonist) after 10 min of incubation along with compound (antagonist) and IC50 of agonist in absence of compound for mu opioid receptor at 1 uM in MVD assay; type: functional; details: Mus musculus; method in brief: as §2
Sequence of Mu-type opioid receptor (Homo sapiens) (P35372 whole entry): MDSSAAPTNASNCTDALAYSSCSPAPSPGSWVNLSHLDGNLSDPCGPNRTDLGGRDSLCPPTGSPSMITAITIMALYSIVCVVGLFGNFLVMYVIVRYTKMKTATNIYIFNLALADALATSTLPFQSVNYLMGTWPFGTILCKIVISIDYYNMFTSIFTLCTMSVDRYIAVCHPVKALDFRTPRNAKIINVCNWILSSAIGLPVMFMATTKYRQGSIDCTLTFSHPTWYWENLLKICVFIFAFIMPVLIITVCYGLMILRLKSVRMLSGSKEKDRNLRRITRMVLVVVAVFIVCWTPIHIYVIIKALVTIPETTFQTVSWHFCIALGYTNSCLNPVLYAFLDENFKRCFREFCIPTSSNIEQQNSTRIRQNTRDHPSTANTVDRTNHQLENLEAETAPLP

[4] = target: Kappa-type opioid receptor (Cavia porcellus) (UniProt P41144); experiment: Ratio of IC50 of ethylketazocine (agonist) after 10 min of incubation along with compound (antagonist) and IC50 of agonist in absence of compound for kappa opioid receptor at 1 uM in GPI assay; type: functional; method in brief: as §2
Sequence of Kappa-type opioid receptor (Cavia porcellus) (P41144 whole entry): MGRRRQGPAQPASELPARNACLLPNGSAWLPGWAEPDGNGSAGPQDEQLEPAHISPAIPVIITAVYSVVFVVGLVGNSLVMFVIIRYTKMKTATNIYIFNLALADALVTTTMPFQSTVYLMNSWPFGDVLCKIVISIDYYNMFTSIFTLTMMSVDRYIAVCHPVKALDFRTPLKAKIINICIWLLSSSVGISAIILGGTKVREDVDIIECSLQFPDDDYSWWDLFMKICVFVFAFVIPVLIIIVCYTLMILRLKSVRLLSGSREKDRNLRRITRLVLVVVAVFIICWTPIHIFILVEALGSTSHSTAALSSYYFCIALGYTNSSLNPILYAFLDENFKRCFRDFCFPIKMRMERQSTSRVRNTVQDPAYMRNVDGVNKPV

[5] = target: Mu-type opioid receptor (Cavia porcellus) (UniProt P97266); experiment: Ratio of IC50 of […] (agonist) after 10 min of incubation along with compound (antagonist) and IC50 of agonist in absence of compound for mu opioid receptor at 1 uM in GPI assay; type: functional; method in brief: as §2
Sequence of Mu-type opioid receptor (Cavia porcellus) (P97266 whole entry): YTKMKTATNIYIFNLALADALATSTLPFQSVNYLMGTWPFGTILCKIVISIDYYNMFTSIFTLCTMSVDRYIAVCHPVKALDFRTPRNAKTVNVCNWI

[6] = species on record: Cavia porcellus; experiment: (§3) Reversible opioid agonist activity in the electrically stimulated guinea pig ileum(GPI) at 1 uM concentration (Exp 1); type: functional
[7] = target: Mu-type opioid receptor (Cavia porcellus) (UniProt P97266); experiment: Ratio of IC50 of […] (agonist) after 10 min of incubation along with compound (antagonist) and IC50 of agonist in absence of compound for mu opioid receptor at 1 uM in GPI assay (Exp 2); type: functional; method in brief: as §2
[8] = target: Kappa-type opioid receptor (Cavia porcellus) (UniProt P41144); experiment: Ratio of IC50 of ethylketazocine (agonist) after 10 min of incubation along with compound (antagonist) and IC50 of agonist in absence of compound for kappa opioid receptor at 1 uM in GPI assay (Exp 1); type: functional; method in brief: as §2
[9] = species on record: Cavia porcellus; experiment: (§4) Reversible opioid agonist activity in the electrically stimulated guinea pig ileum(GPI) at 1 uM concentration (Exp 2); type: functional
[10] = species on record: Cavia porcellus; experiment: Reversible opioid antagonist activity in the electrically stimulated guinea pig ileum(GPI). Antagonist activity was evaluated with morphine at 0.02 uM concentration (Exp 2); type: functional
[11] = target: Mu-type opioid receptor (Mus musculus) (UniProt P42866); experiment: Ratio of IC50 of […] (agonist) after 10 min of incubation along with compound (antagonist) and IC50 of agonist in absence of compound for Opioid receptor mu 1 at 1 uM in MVD assay; type: functional; method in brief: as §2
Sequence of Mu-type opioid receptor (Mus musculus) (P42866 whole entry): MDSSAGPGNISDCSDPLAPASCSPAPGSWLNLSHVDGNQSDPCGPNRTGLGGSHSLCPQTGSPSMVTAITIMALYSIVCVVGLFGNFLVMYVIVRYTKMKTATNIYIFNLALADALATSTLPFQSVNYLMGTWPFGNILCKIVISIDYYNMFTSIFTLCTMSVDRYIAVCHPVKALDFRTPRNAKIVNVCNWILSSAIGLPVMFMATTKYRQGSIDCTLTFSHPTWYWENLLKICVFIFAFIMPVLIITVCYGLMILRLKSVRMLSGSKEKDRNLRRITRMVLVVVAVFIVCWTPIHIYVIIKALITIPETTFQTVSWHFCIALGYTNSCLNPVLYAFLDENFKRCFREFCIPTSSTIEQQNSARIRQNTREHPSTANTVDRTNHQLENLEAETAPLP

[12] = species on record: Mus musculus; experiment: Ratio of IC50 of DADLE (agonist) expossed to the compound for 10 min and then washed 30 times to Ratio of IC50 of morphine (agonist) prior to exposure to compound; type: functional
Method in brief: (§5)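 Irreversible antagonism was measured in isolated tissue. The tissue was exposed to the compound for 10 min (30 min in some cases), then washed 30 times with fresh buffer to remove non-covalently bound ligand. Agonist IC50 was then redetermined. The ratio is this post-wash IC50 over the agonist IC50 in the same tissue before exposure. Mean ± SEM, n = 3 unless otherwise noted.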

[13] = target: Delta-type opioid receptor (Mus musculus) (UniProt P32300); experiment: Ratio of IC50 of DADLE (agonist) after 10 min of incubation along with compound (antagonist) and IC50 of agonist in the absence of compound for Opioid receptor delta 1 at 10 uM in MVD assay; type: functional; method in brief: as §2
[14] = target: T1, Opioid receptor (Mus musculus) (UniProt P42866+P32300+P33534); experiment: Reversible opioid agonist activity in the electrically stimulated mouse vas deferens(MVD) at 10 uM of concentration; type: functional
T1 sequence (P32300 whole entry, looked up): as the sequence (P32300 whole entry) above
T1 sequence (P33534 whole entry, looked up): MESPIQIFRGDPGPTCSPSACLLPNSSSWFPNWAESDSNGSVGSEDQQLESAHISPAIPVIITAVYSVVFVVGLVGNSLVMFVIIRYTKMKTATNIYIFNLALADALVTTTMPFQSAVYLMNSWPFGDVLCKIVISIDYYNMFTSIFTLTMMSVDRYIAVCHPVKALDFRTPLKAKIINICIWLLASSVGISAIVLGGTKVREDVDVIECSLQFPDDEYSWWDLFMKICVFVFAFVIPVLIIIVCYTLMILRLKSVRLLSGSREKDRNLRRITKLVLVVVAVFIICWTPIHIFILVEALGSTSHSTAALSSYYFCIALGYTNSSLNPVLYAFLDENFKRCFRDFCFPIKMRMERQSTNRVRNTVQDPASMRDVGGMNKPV
T1 sequence (P42866 whole entry, looked up): as the sequence (P42866 whole entry) above

[15] = species on record: Mus musculus; experiment: Ratio of IC50 of morphine (agonist) expossed to the compound for 10 min and then washed 30 times to Ratio of IC50 of morphine (agonist) prior to exposure to compound; type: functional; method in brief: as §5
[16] = target: T2, Opioid receptors; mu/kappa/delta (Homo sapiens) (UniProt P41145+P41143+P35372); experiment: as §3; type: functional, tissue-based; details: Cavia porcellus, target entry is the homologue from another species
T2 sequence (P35372 whole entry, looked up): as the sequence (P35372 whole entry) above
T2 sequence (P41143 whole entry, looked up): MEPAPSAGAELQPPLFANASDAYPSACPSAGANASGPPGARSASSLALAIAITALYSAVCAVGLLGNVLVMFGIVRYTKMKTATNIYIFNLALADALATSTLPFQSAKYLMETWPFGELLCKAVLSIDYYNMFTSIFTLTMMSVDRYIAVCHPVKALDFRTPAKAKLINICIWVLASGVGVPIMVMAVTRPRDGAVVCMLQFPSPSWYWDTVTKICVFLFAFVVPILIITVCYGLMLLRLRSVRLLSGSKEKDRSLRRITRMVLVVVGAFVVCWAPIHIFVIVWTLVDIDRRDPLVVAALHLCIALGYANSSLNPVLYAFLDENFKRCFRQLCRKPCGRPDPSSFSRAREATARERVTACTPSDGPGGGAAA
T2 sequence (P41145 whole entry, looked up): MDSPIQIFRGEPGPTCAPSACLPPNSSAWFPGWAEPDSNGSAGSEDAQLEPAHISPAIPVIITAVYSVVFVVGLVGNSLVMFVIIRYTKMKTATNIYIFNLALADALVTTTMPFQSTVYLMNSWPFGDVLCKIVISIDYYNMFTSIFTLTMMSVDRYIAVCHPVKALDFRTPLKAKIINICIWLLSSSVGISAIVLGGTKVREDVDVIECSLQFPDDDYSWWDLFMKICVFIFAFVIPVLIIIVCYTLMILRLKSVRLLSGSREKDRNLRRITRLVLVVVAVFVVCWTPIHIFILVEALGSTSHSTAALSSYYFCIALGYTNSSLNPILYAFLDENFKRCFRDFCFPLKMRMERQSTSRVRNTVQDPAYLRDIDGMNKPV

[17] = target: Delta-type opioid receptor (Mus musculus) (UniProt P32300); experiment: Ratio of IC50 of DADLE (agonist) after 10 min of incubation along with compound (antagonist) and IC50 of agonist in the absence of compound for Opioid receptor delta 1 at 1 uM in MVD assay; type: functional; method in brief: as §2
[18] = target: T1, Opioid receptor (Mus musculus); experiment: as §1; type: functional
[19] = target: Kappa-type opioid receptor (Cavia porcellus) (UniProt P41144); experiment: Ratio of IC50 of ethylketazocine (agonist) after 10 min of incubation along with compound (antagonist) and IC50 of agonist in absence of compound for Opioid receptor kappa 1 at 1 uM in GPI assay; type: functional; method in brief: as §2
[20] = target: Mu-type opioid receptor (Cavia porcellus) (UniProt P97266); experiment: Ratio of IC50 of […] (agonist) after 10 min of incubation along with compound (antagonist) and IC50 of agonist in absence of compound for Opioid receptor mu 1 at 1 uM in GPI assay; type: functional; method in brief: as §2
[21] = target: T2, Opioid receptors; mu/kappa/delta (Homo sapiens); experiment: as §4; type: functional, tissue-based; details: Cavia porcellus, target entry is the homologue from another species
[22] = species on record: Cavia porcellus; experiment: as §4
[23] = target: Delta-type opioid receptor (Homo sapiens) (UniProt P41143); details: Cavia porcellus; 1 uM
Sequence of Delta-type opioid receptor (Homo sapiens) (P41143 whole entry): as the sequence (P41143 whole entry, looked up) above

[24] = target: Delta-type opioid receptor (Mus musculus) (UniProt P32300); details: 10 uM
[25] = target: Delta-type opioid receptor (Homo sapiens) (UniProt P41143); details: Cavia porcellus; 1 uM; remark: listed apart in the source
[26] = target: Delta-type opioid receptor (Homo sapiens) (UniProt P41143); details: Cavia porcellus; 1 uM; remark: listed apart in the source
[27] = target: Kappa-type opioid receptor (Cavia porcellus) (UniProt P41144); details: 1 uM

In the case of CC(C)C[C@H](NC(=O)[C@H](Cc1ccc(N(CCCl)CCCl)cc1)NC(=O)C(C)(C)NC(=O)C(C)(C)NC(=O)[C@H](Cc1ccc(O)cc1)N(Cc1ccccc1)Cc1ccccc1)C(=O)O ({Tyr(Nα,Nα-Bn2)}-[Aib][Aib][Phe(4-N(CH2CH2Cl)2)]L-OH), the inhibition at 1 µM [1] is reported as 22.5%, the IC50 ratio [2] is reported as 1.2 and the IC50 ratio [3] is reported as 1. For the same compound, the IC50 ratio [4] was 0.2 and 0.3, the IC50 ratio [5] was 0.4 and 1 and the Inhibition [6] was 12.5%. The inhibition at 1 µM ([6]; Cavia porcellus, Ileum) was 9.4%.
CC(C)C[C@H](NC(=O)[C@H](Cc1ccccc1)NC(=O)C(C)(C)NC(=O)C(C)(C)NC(=O)[C@H](Cc1ccc(O)cc1)N(Cc1ccccc1)Cc1ccccc1)C(=O)O ({Tyr(Nα,Nα-Bn2)}-[Aib][Aib]FL-OH) was tested, and the inhibition at 1 µM [1] was 25.7%, the IC50 ratio [2] was 5.6 and the IC50 ratio [3] was 1. For the same compound, the IC50 ratio [7] was 0.7, the inhibition at 1 µM [6] was 68.7% and the IC50 ratio [8] was 1. For the same compound, the IC50 [9] was 300 nM and the IC50 ratio [10] was 1.3.
C=CCN(CC=C)[C@@H](Cc1ccc(O)cc1)C(=O)NC(C)(C)C(=O)NC(C)(C)C(=O)N[C@@H](Cc1ccccc1)C(=O)N[C@@H](CC(C)C)C(=O)O ({Tyr(Nα,Nα-allyl2)}-[Aib][Aib]FL-OH) gave an IC50 ratio [11] of 0.8, an IC50 ratio [12] of 5.5 and an IC50 ratio [13] of 147. The inhibition [14] was 15.8%, the IC50 ratio [15] was 0.8 and the inhibition [16] was 16.2%. The IC50 ratio [17] was 15.6, the inhibition [18] was 8.4% and the IC50 ratio [19] was 0.7 and 0.9. The IC50 ratio [20] was 0.5 and 0.6 and the inhibition [21] was 37.8%.
In the case of CC(C)C[C@H](NC(=O)[C@H](Cc1ccccc1)NC(=O)CNC(=O)CNC(=O)[C@H](Cc1ccc(O)cc1)N(Cc1ccccc1)Cc1ccccc1)C(=O)O ({Tyr(Nα,Nα-Bn2)}-GGFL-OH), the inhibition at 1 µM [1] is reported as 11.4%, the IC50 ratio [2] is reported as 6.6 and the IC50 ratio [3] is reported as 0.6. For the same compound, the inhibition at 1 µM [22] was 2.9%, the IC50 ratio [23] was 1.2 and the IC50 ratio [24] was 96.9. It also gave an IC50 ratio [15] of 1, an IC50 ratio [25] of 2.5 and an inhibition at 1 µM [6] of 1.9%. It also gave an IC50 ratio [8] of 1, an IC50 ratio [26] of 0.8 and an IC50 ratio [27] of 1.
